OX1R antag-1 – blocks the human orexin 1 receptor. O43613. CHO/OX1R cells, Fluo-8 calcium fluorescence, orexin A. AID 434989. 0.43% of 330,000 active. inhibition, % at 5 µM;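 active means inhibition above its plate's threshold, mean inhibition of all tested compounds on the plate plus 3 SD, cut at about 37% in these data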
TAAR1 antag – antagonists of human TAAR1; Q96RJ0; CHO RD-HGA16 TAAR1, Fluo-8 calcium fluorescence, antagonist; inhibition, % at 3 µM; 1.5% of 360,000 active;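 active means inhibition above a per-plate cutoff, the mean inhibition of test compounds on that plate plus 3 SD, cut at about 49% in these data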
Target sequence (Q96RJ0 whole entry, looked up): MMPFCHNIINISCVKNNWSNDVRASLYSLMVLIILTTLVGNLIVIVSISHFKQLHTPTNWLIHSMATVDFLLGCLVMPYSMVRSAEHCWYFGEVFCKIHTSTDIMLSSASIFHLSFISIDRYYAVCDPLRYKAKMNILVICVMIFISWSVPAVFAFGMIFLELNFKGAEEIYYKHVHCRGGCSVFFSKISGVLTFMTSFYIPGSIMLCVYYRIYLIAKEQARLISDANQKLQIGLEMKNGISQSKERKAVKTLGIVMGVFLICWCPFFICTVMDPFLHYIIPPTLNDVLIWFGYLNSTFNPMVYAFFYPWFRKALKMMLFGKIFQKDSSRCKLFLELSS
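test system = CHO RD-HGA16 cells bearing hTAAR1 | replication = singlicate | controls = DMSO-only wells and EC80 β-PEA-stimulated wells | reagent = EC80 β-phenethylamine stimulus | read-out basis = percent inhibition of PEA-evoked calcium signal, max/basal emission ratio | schedule = seeding 17-24 h prior, 75-min 37 °C, 30-min RT dye loading | signal = kinetic Fluo-8 calcium fluorescence measurement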
TAAR1 agonist – agonists of human TAAR1. activation, % at 3 µM. Q96RJ0. CHO RD-HGA16 TAAR1, Fluo-8 calcium fluorescence; vehicle wells 0%, saturating PEA agonist 100%. 0.99% of 360,000 active;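 active means activation above the mean activation of all test compounds in the run plus 3 SD, cut at about 38% in these data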
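Signal – calcium-sensitive Fluo-8 signal, excitation 470-495, emission 515-575 nm · System – RD-HGA16 (CHO) cells co-expressing Gα16 and hTAAR1 · Incubation – 17-24 h seeding, 75 min 37 °C dye, 30 min RT · Compound dosing – 3 µM single concentration · Repeats – no replicates (n 1)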
OX1R antag-2 – OX1R (human) antagonism; O43613; OX1R-expressing cells, FRET antagonist read-out; 1.8% of 330,000 active; inhibition, % at 6.6 µM; in the data active means inhibition mostly above about 38%, no sharp cut-off; inactive means mostly below about 40%
GPR7 antagonist – human neuropeptides B/W receptor 1 antagonism. GPR7-expressing cells, fluorescence antagonist assay. 1.1% of 290,000 active. inhibition, % at 4.4 µM. P48145; in the data active means inhibition above about 16%, passing the limit was not always enough;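 further: cells stimulated with the agonist NPW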
Target sequence (P48145 whole entry, looked up): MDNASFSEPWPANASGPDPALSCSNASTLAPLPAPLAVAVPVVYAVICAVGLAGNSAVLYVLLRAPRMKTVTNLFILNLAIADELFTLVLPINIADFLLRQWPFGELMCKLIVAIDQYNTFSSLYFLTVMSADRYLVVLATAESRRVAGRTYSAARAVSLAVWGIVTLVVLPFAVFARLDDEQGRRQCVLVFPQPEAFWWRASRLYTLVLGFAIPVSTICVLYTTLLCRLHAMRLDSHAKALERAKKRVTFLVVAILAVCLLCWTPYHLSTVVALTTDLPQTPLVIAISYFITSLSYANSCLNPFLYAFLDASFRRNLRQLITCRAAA
CHO parental Ca – counter-screen for OX1R antagonists: effect in parental CHO cells; parental CHO-K1, ATP-induced calcium, Fluo-8 fluorescence; inhibition, % at 5.6 µM; 0.63% of 330,000 active;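 active means inhibition above that plate's mean sample inhibition plus 3 SD, cut at about 26% in these data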
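Assay system – parental CHO cells · Reagent – ATP stimulus · Detection – intracellular calcium via Fluo-8 no-wash fluorescent dye · Evaluation – percent inhibition of ATP-evoked calcium rise, normalized to controls · Controls – ATP wells versus no-ATP DMSO wells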
Numbers stand for hits; i = inactive; nt = not tested or not shown. In the library only some 4.6% were active in any assay of this set; here they are far more common.

SMILES	OX1R antag-1	TAAR1 antag	TAAR1 agonist	OX1R antag-2	GPR7 antagonist	CHO parental Ca
COc1ccc(COc2cccnc2N)cc1	i	i	i	i	20	i
C=CCN(CC=C)Cc1cc(=O)oc2cc(C)c(C)cc12	nt	i	i	nt	nt	nt
FC(F)Oc1ccc(NC(=S)NC2CCCCCCC2)cc1	i	i	i	i	i	37.2
CCOc1ccc(N=Nc2ccc(O)c3ncccc23)cc1	nt	i	i	nt	i	nt
O=C(c1ccc(COc2ccccc2)o1)N1CCN(S(=O)(=O)c2ccccc2Cl)CC1	i	51	i	i	nt	i
COc1ccc(CC2=C(O)c3ccccc3C(=O)C2=O)cc1	i	i	i	i	i	i
CC(=O)N1CCN(C2=NC(=O)/C(=C\c3cccs3)S2)CC1	i	i	i	41	i	i
C=CC[n+]1c(/C=C2\C=Cc3cc(C)ccc3N2CC)ccc2ccccc21	69	i	i	114	35	56
CN(C)CCCNC(=O)c1cccc(-c2cnc3cccnn23)c1	nt	i	i	nt	nt	nt
COc1ccccc1N1CCN(CC(=O)Nc2ccccc2C(=O)NC(C)c2ccccc2)CC1 (configuration not stated)	i	59	i	i	nt	i
CCc1ccc2[nH]c(=O)c(CN(Cc3ccco3)S(=O)(=O)c3ccc4c(c3)OCCO4)cc2c1	i	i	i	i	i	i
COc1ccc(-c2ccc(C(=O)Nc3cccc(C(F)(F)F)c3)c3occc23)c(C)c1	nt	i	i	nt	nt	nt
O=C(Cn1nc(-c2ccccc2)ccc1=O)NCc1ccc2c(c1)OCO2	i	i	i	71.6	i	i
CC(=O)c1cccc(N(CC(=O)NC2CCCC2)C(=O)c2ccc(C)s2)c1	i	i	i	i	i	i
CC(CCCC(C)(C)O)NC(=O)c1cc(COc2ccc3ncccc3c2)on1 (configuration not stated)	i	i	i	i	i	24.5
CC(=O)CC1c2cc(F)ccc2C=C(c2ccsc2)N1c1ccc(-c2ccc(C(N)=O)cc2)cc1 (configuration not stated)	nt	i	i	nt	nt	nt
CCc1nc2c(OCc3ccc(C#N)cc3)cccn2c1N(C)C(=O)c1ccc(C)cc1	nt	i	i	nt	nt	nt
O=C(Nc1nc(-c2cccs2)cs1)c1ccc(Cl)cc1	i	i	i	i	i	i
O=C(CN1C(=O)C(=O)c2ccccc21)OCN1C(=O)c2ccccc2C1=O	i	i	i	44	i	i
O=C(COc1ccccc1)Nc1ccccc1NS(=O)(=O)c1cccs1	i	i	i	i	i	i
O=C(COc1ccc(F)cc1Cl)Nc1cccc(S(=O)(=O)N2CCCC2)c1	47	i	i	i	nt	i
Cc1ccc(-n2ccnc(SCC(=O)NCCc3ccccc3)c2=O)cc1F	i	i	37	i	nt	i
C/C(=N\NC(=O)C(N)=O)c1cccc([N+](=O)[O-])c1	i	i	i	i	i	i
CCCCCCc1cc2cc(-c3nnc(-c4ccccc4OC)o3)c(=O)oc2cc1O	i	i	i	i	i	i
N/C(=N\c1nc2ccccc2o1)NC(=O)/C=C/c1ccccc1	i	i	i	40	i	i
SMILES	OX1R antag-1	TAAR1 antag	TAAR1 agonist	OX1R antag-2	GPR7 antagonist	CHO parental Ca
O=C(CNC(=O)c1cccs1)c1ccc([N+](=O)[O-])cc1	i	i	i	59	i	i
COc1ccc(CCNC(=O)c2ccc(Cl)c(S(=O)(=O)N3CCCCCC3)c2)cc1	46	i	i	i	nt	27
C/C(=N\O)c1ccc(N2C(=O)C3CC=C(Cl)CC3C2=O)cc1 (configuration not stated)	i	i	i	i	i	i
O=C(CSc1nnc2ccc(-c3ccncc3)nn12)Nc1ccc(F)cc1	i	i	i	61.3	nt	i
CC(C)(C)c1ccc(CC(=O)N2CCC2(C)C(=O)Nc2cnc3ccccc3c2)cc1 (configuration not stated)	nt	53	i	nt	nt	nt
COC(=O)C1=C(C)N(Cc2ccccc2C(F)(F)F)C(=NCc2ccccc2)NC1CCc1ccccc1 (configuration not stated)	nt	i	i	nt	nt	nt
CCc1noc2cc(-c3ccccc3)n(C)c(=O)c12	nt	i	i	nt	nt	nt
COc1ccc([C@H]2C[C@@H](n3cc(-c4ccc(F)cc4)nn3)[C@H](O)CN2C(=O)C2CCCCC2)cc1	nt	i	i	nt	nt	nt
CCOCCOc1cccc(C(=O)NC(C)c2ccc3ccccc3c2)c1 (configuration not stated)	i	i	i	i	i	i
Brc1ccc(NCc2cccc3ccccc23)nc1	i	i	i	i	i	i
CCCCOc1ccc(-c2nnn(CC(=O)Nc3ncc(CC(=O)OCC)s3)n2)cc1	i	i	42	i	i	i
CCOc1ccc(Nc2ccc3nonc3c2[N+](=O)[O-])cc1	i	i	i	45	i	i
CC(=O)c1ccc(NC(=S)Nc2ccc(Br)c(Cl)c2)cc1	i	i	i	i	i	i
O=C(CNC(=O)C1COc2ccccc2O1)N/N=C\c1cccc(O)c1 (configuration not stated)	i	i	i	i	i	i
CC(=O)Nc1ccc(NC(=O)CCc2c(C)noc2C)cc1	nt	i	i	nt	nt	nt
Cc1ccc(C)c(N2CCN(C(=O)CCc3nc(-c4ccccc4C(F)(F)F)no3)CC2)c1	i	68	i	i	nt	i
O=C(CSCC(=O)N1CCCCC1)Nc1nc(-c2ccc(Cl)s2)cs1	i	54	i	i	i	30
O=C(CCN1CCN(Cc2ccccc2)CC1)Nc1ccc(OCc2ccccc2)cc1	i	i	i	i	i	36
CC(C)(C)C(=O)NC(=S)NNC(=O)C(c1ccccc1)c1ccccc1	92.7	nt	nt	i	89.8	79.5
Cc1ccc(N(CC(O)CON=C2c3ccccc3-c3ccccc32)S(C)(=O)=O)cc1 (configuration not stated)	i	i	i	54.0	i	i
CC(C)Oc1cc(F)ccc1-c1cc(C(=O)NCCc2ccncc2)[nH]n1	nt	i	i	nt	nt	nt
O=S1(=O)c2cccc3cccc(c23)N1Cc1nnc(-c2ccccc2Br)o1	i	i	i	i	i	32.3
COc1ccc(N2CCN(CCNS(=O)(=O)c3cccc4nsnc34)CC2)cc1	nt	i	i	nt	i	nt
Cc1ccc2cc(C3CC(c4cccs4)=NN3S(C)(=O)=O)c(Cl)nc2c1 (configuration not stated)	i	i	i	i	i	i
C[C@H]1COc2cc(NCCCN3CCOCC3)ccc2S(=O)(=O)N1	nt	i	i	nt	nt	nt
COc1ccc(Cl)cc1NS(=O)(=O)c1c(C)[nH]c(C)c1C(=O)N1CCCCC1	i	i	i	49	i	i
CCN(CC(=O)Nc1ccc(NC(C)=O)cc1)C(=O)/C=C/c1cn(-c2ccccc2)nc1-c1cccs1	i	58.3	i	i	nt	i
COc1cc(C=C2CCCC(=Cc3ccc(OCC4CO4)c(OC)c3)C2=O)ccc1OCC1CO1 (configuration not stated)	nt	61	i	nt	nt	nt
